Test results as given in ChEMBL document CHEMBL1136741, “Role of the glycopeptide framework in the antibacterial activity of hydrophobic derivatives of glycopeptide antibiotics” (2003).
Converted amounts (≈) assume the structure as drawn.

Legend:
[1] = system: Staphylococcus epidermidis; assay: Antibacterial activity against Staphylococcus epidermis 533 strain; type: functional
[2] = system: Enterococcus faecalis; assay: Antibacterial activity against glycopeptide susceptible Enterococcus faecalis 559 strain; type: functional
In short: (§1)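 MIC by broth microdilution in Mueller Hinton broth following NCCLS procedures. Compounds dissolved in 10% DMSO in water, then diluted in broth; test range 128 to 0.13 µg/mL, final DMSO 1.28% to 0.0013% accordingly. Repeat determinations usually identical and always within 2-fold. Strain 533 is a clinical isolate; strain 602 is a clinical S. haemoliticus isolate.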

[3] = system: Staphylococcus aureus; assay: Antibacterial activity against glycopeptide intermediate resistant Staphylococcus aureus 3798 strain; type: functional
In short: (§2)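 MIC by broth microdilution in Mueller Hinton broth following NCCLS procedures. Compounds were dissolved in 10% DMSO in water, then diluted in broth. Final DMSO was 1.28% at 128 µg/mL antibiotic down to 0.0013% at 0.13 µg/mL. Repeat determinations were usually identical and always within 2-fold.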

[4] = system: Enterococcus faecalis; assay: Antibacterial activity against glycopeptide resistant Enterococcus faecalis 560 strain; type: functional; in short: as §2
[5] = system: Enterococcus faecium; assay: Antibacterial activity against glycopeptide resistant Enterococcus faecium 569 strain; type: functional; in short: as §2
[6] = system: Enterococcus faecium; assay: Antibacterial activity against glycopeptide susceptible Enterococcus faecium 568 strain; type: functional; in short: as §1
[7] = system: Staphylococcus haemolyticus; assay: Antibacterial activity against Staphylococcus haemolyticus 602 strain
[8] = system: Staphylococcus aureus; assay: Antibacterial activity against glycopeptide intermediate resistant Staphylococcus aureus 3797 strain; type: functional; in short: as §2

| SMILES | MIC [1] | MIC [2] | MIC [3] | MIC [4] | MIC [5] | MIC [6] | MIC [7] | MIC [8] |
| --- | --- | --- | --- | --- | --- | --- | --- | --- |
| CCCCCCCCCCNC(=O)[C@H]1NC(=O)[C@H]2NC(=O)[C@H](NC(=O)[C@@H]3NC(=O)[C@H]4NC(=O)[C@@H](Cc5ccc(c(Cl)c5)Oc5cc3cc(c5O)Oc3ccc(cc3Cl)[C@H]2O)NC(=O)[C@H](N)c2ccc(O)c(c2)Oc2cc(O)cc4c2)c2ccc(O)c(c2)-c2c(O)cc(O)cc21 | 0.13 mg/L (≈ 0.0971 µM) | 0.5 mg/L (≈ 0.374 µM) | 1 mg/L (≈ 0.747 µM) | 4 mg/L (≈ 2.99 µM) | 4 mg/L (≈ 2.99 µM) | 0.25 mg/L (≈ 0.187 µM) | 0.5 mg/L (≈ 0.374 µM) | 1 mg/L (≈ 0.747 µM) |
| CC(=O)N[C@@H]1[C@H](O[C@@H]2c3ccc(c(Cl)c3)Oc3cc(cc(Oc4ccc(C[C@@H](N)CO)cc4Cl)c3O)[C@@H](N)C(=O)N[C@H]3C(=O)N[C@@H]2C(=O)N[C@H](C(=O)O)c2cc(O)cc(O[C@H]4O[C@H](CO)[C@@H](O)[C@@H](O)[C@@H]4O)c2-c2cc3ccc2O)O[C@@H](CO)[C@@H](O)[C@@H]1O | 64 mg/L (≈ 51 µM) | 64 mg/L (≈ 51 µM) | > 64 mg/L | > 128 mg/L | > 128 mg/L | 32 mg/L (≈ 25.5 µM) | 64 mg/L (≈ 51 µM) | > 64 mg/L |
| N[C@H]1C(=O)N[C@@H]2Cc3ccc(c(Cl)c3)Oc3cc4cc(c3O)Oc3ccc(cc3Cl)[C@@H](O)[C@@H]3NC(=O)[C@H](NC(=O)[C@@H]4NC(=O)[C@@H](NC2=O)c2cc(O)cc(c2)Oc2cc1ccc2O)c1ccc(O)c(c1)-c1c(O)cc(O)cc1[C@@H](C(=O)NCc1ccc(-c2ccc(Cl)cc2)cc1)NC3=O | 0.13 mg/L (≈ 0.0929 µM) | 0.25 mg/L (≈ 0.179 µM) | 1 mg/L (≈ 0.715 µM) | 8 mg/L (≈ 5.72 µM) | 4 mg/L (≈ 2.86 µM) | 0.25 mg/L (≈ 0.179 µM) | 0.13 mg/L (≈ 0.0929 µM) | 1 mg/L (≈ 0.715 µM) |
| NC(=O)C[C@@H]1NC(=O)[C@H](N)[C@H](O)c2ccc(c(Cl)c2)Oc2cc3cc(c2O)Oc2ccc(cc2)[C@@H](O)[C@@H]2NC(=O)[C@H](NC(=O)[C@@H]3NC1=O)c1ccc(O)c(c1)-c1c(O)cc(O)cc1[C@@H](C(=O)NCc1ccc(-c3ccc(Cl)cc3)cc1)NC2=O | 32 mg/L (≈ 27.1 µM) | 64 mg/L (≈ 54.1 µM) | 64 mg/L (≈ 54.1 µM) | 64 mg/L (≈ 54.1 µM) | 64 mg/L (≈ 54.1 µM) | 32 mg/L (≈ 27.1 µM) | 64 mg/L (≈ 54.1 µM) | 64 mg/L (≈ 54.1 µM) |
| CN[C@H](CC(C)C)C(=O)N[C@H]1C(=O)N[C@@H](CC(N)=O)C(=O)N[C@H]2C(=O)N[C@H]3C(=O)N[C@H](C(=O)N[C@H](C(=O)O)c4cc(O)cc(O)c4-c4cc3ccc4O)[C@H](O)c3ccc(cc3)Oc3cc2cc(c3O)Oc2ccc(cc2Cl)[C@H]1O [EREMOMYCIN AGLYCON] | 32 mg/L (≈ 28.8 µM) | 16 mg/L (≈ 14.4 µM) | > 64 mg/L | > 128 mg/L | > 128 mg/L | 32 mg/L (≈ 28.8 µM) | 16 mg/L (≈ 14.4 µM) | > 64 mg/L |
| CN[C@H](CC(C)C)C(=O)N[C@H]1C(=O)N[C@@H](CC(N)=O)C(=O)N[C@H]2C(=O)N[C@H]3C(=O)N[C@H](C(=O)N[C@H](C(=O)O)c4cc(O)cc(O)c4-c4cc3ccc4O)[C@H](O[C@@H]3C[C@@](C)(N)[C@H](O)[C@@H](C)O3)c3ccc(cc3)Oc3cc2cc(c3O[C@H]2O[C@@H](CO)[C@H](O)[C@@H](O)[C@@H]2O[C@H]2C[C@](C)(N)[C@@H](O)[C@H](C)O2)Oc2ccc(cc2Cl)[C@H]1O [EREMOMYCIN] | 0.25 mg/L (≈ 0.16 µM) | 0.25 mg/L (≈ 0.16 µM) | 8 mg/L (≈ 5.13 µM) | > 128 mg/L | > 128 mg/L | 0.25 mg/L (≈ 0.16 µM) | 0.25 mg/L (≈ 0.16 µM) | 8 mg/L (≈ 5.13 µM) |
| N[C@H]1C(=O)N[C@@H]2Cc3ccc(c(Cl)c3)Oc3cc4cc(c3O)Oc3ccc(cc3Cl)[C@@H](O)[C@@H]3NC(=O)[C@H](NC(=O)[C@@H]4NC(=O)[C@@H](NC2=O)c2cc(O)cc(c2)Oc2cc1ccc2O)c1ccc(O)c(c1)-c1c(O)cc(O)cc1[C@@H](C(=O)O)NC3=O [TEICOPLANIN AGLYCON] | 0.25 mg/L (≈ 0.209 µM) | 0.13 mg/L (≈ 0.108 µM) | 1 mg/L (≈ 0.834 µM) | > 128 mg/L | > 128 mg/L | 0.13 mg/L (≈ 0.108 µM) | 0.25 mg/L (≈ 0.209 µM) | 1 mg/L (≈ 0.834 µM) |
